Laboratory results as given in ChEMBL document CHEMBL1955763, “Antimicrobial activity of sulfonamides containing 5-chloro-2-hydroxybenzaldehyde and 5-chloro-2-hydroxybenzoic acid scaffold” (Eur J Med Chem, 2012).
pIC50: −log10 of the molar value. Converted amounts (≈) assume the structure as drawn.

Columns and labels:
[1] = tested on: Escherichia coli; test: Antibacterial activity against Escherichia coli CCM 4517 after 24 hrs by broth microdilution method; format: functional; conditions: CCM 4517, 24 h
How it was run: (§1)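 Broth microdilution modified from standard M07-A07 in Mueller-Hinton broth at pH 7.4 (±0.2). Compounds were dissolved in DMSO. Inoculum in sterile water was adjusted to 0.5 McFarland (1.5 × 10⁸ CFU/mL). MIC was taken as IC₉₀, i.e. ≥90% growth reduction versus control, read visually and spectrophotometrically at 540 nm.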

[2] = tested on: Trichosporon asahii; test: Antifungal activity against Trichosporon asahii 1188 after 24 hrs by broth microdilution method; format: functional; conditions: Trichosporon asahii, 1188, 24 h
How it was run: (§2)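 Microdilution broth per CLSI M27-A3 (yeasts) or M38-A2 (moulds) in RPMI 1640 with glutamine, buffered to pH 7.0 with 0.165 mol MOPS. Compounds were in DMSO. Final inoculum was 5 × 10³ ± 0.2 CFU/mL. Other conditions matched the antibacterial assay, with MIC as IC₉₀ read visually and at 540 nm. Determined twice, in duplicate.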

[3] = tested on: Staphylococcus aureus; test: Antibacterial activity against Staphylococcus aureus CCM 4516/08 after 24 hrs by broth microdilution method; format: functional; conditions: CCM 4516/08, 24 h
How it was run: (§3)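 Microdilution broth method modified from M07-A07, in Mueller-Hinton broth at pH 7.4 (±0.2). Compounds were dissolved in DMSO. Inoculum was made in sterile water to 0.5 McFarland (1.5 × 10⁸ CFU/mL). MIC was taken as IC₉₀, meaning ≥90% growth reduction versus the drug-free control. Growth was read visually and by absorbance at 540 nm.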

[4] = tested on: Mycobacterium kansasii; test: Antimycobacterial activity against Mycobacterium kansasii 235/80 after 14 days; format: functional; conditions: 235/80, 336 h
How it was run: (§4)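 Micromethod MIC in Sula semisynthetic medium, with compounds added as DMSO solutions at […]. Incubation at 37 °C. Inocula: M. kansasii 235/80 at dilution 10⁻⁴, clinical isolate 6509/96 at 10⁻⁵.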

[5] = tested on: Mycobacterium kansasii; test: Antimycobacterial activity against Mycobacterium kansasii 6509/96 after 21 days; format: functional; conditions: 6509/96, 504 h; how it was run: as §4
[6] = tested on: Mycobacterium kansasii; test: Antimycobacterial activity against Mycobacterium kansasii 6509/96 after 14 days; format: functional; conditions: 6509/96, 336 h; how it was run: as §4
[7] = tested on: Candida tropicalis; test: Antifungal activity against Candida tropicalis 156 after 24 hrs by broth microdilution method; format: functional; conditions: Candida tropicalis, 156, 24 h; how it was run: as §2
[8] = tested on: Pseudomonas aeruginosa; test: Antibacterial activity against Pseudomonas aeruginosa CCM 1961 after 24 hrs by broth microdilution method; format: functional; conditions: CCM 1961, 24 h; how it was run: as §1
[9] = tested on: Klebsiella pneumoniae; test: Antibacterial activity against Klebsiella pneumoniae D 11750/08 after 24 hrs by broth microdilution method; format: functional; conditions: D 11750/08, 24 h; how it was run: as §1
[10] = tested on: Mycobacterium kansasii; test: Antimycobacterial activity against Mycobacterium kansasii 235/80 after 7 days; format: functional; conditions: 235/80, 168 h; how it was run: as §4
[11] = tested on: Candida albicans; test: Antifungal activity against Candida albicans ATCC 44857 after 24 hrs by broth microdilution method; format: functional; conditions: ATCC 44857, 24 h; how it was run: as §2
[12] = Selectivity ratio of IC50 for human HepG2 cell sto MIC90 for Staphylococcus aureus CCM 4516/08; format: functional
[13] = tested on: Trichophyton mentagrophytes; test: Antifungal activity against Trichophyton mentagrophytes 445 after 24 hrs by broth microdilution method; format: functional; conditions: Trichophyton mentagrophytes, 445, 24 h
[14] = tested on: HepG2; test: Cytotoxicity against human HepG2 cells after 24 hrs by MTS assay; format: cell-based; conditions: HepG2, 24 h
How it was run: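 Hep G2 human liver cells (passage 3–4), 10 000 per well, in MEM with 1% glutamine, 10% fetal serum and 1% non-essential amino acids. Compounds were added from DMSO at eight increasing concentrations in quadruplicate. Exposure was 24 h at 37 °C in 5% CO₂, then MTS reagent for 1.5 h. Formazan was read at 490 nm and IC₅₀ derived as 50% of control viability.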

[15] = tested on: Mycobacterium kansasii; test: Antimycobacterial activity against Mycobacterium kansasii 6509/96 after 7 days; format: functional; conditions: 6509/96, 168 h; how it was run: as §4
[16] = tested on: Klebsiella pneumoniae; test: Antibacterial activity against ESBL-positive Klebsiella pneumoniae J 14368/08 after 24 hrs by broth microdilution method; format: functional; conditions: J 14368/08, 24 h; how it was run: as §1
[17] = tested on: Mycobacterium tuberculosis; test: Antimycobacterial activity against Mycobacterium tuberculosis H37Rv 331/88 after 14 days; format: functional; conditions: H37Rv 331/88, 336 h
[18] = Selectivity ratio of IC50 for human HepG2 cell sto MIC100 for Mycobacterium kansasii 6509/96; format: functional
[19] = tested on: Staphylococcus epidermidis; test: Antibacterial activity against methicillin-resistant Staphylococcus epidermidis H 6966/08 after 48 hrs by broth microdilution method; format: functional; conditions: H 6966/08, 48 h; how it was run: as §3
[20] = tested on: Staphylococcus aureus; test: Antibacterial activity against methicillin-resistant Staphylococcus aureus H 5996/08 after 24 hrs by broth microdilution method; format: functional; conditions: H 5996/08, 24 h; how it was run: as §3
[21] = tested on: Nakaseomyces glabratus; test: Antifungal activity against Candida glabrata 20/I after 24 hrs by broth microdilution method; format: functional; how it was run: as §2
[22] = tested on: Mycobacterium kansasii; test: Antimycobacterial activity against Mycobacterium kansasii 235/80 after 21 days; format: functional; conditions: 235/80, 504 h; how it was run: as §4
[23] = tested on: Staphylococcus aureus; test: Antibacterial activity against Staphylococcus aureus CCM 4516/08 after 48 hrs by broth microdilution method; format: functional; conditions: CCM 4516/08, 48 h; how it was run: as §1
[24] = tested on: Staphylococcus epidermidis; test: Antibacterial activity against methicillin-resistant Staphylococcus epidermidis H 6966/08 after 24 hrs by broth microdilution method; format: functional; conditions: H 6966/08, 24 h; how it was run: as §3
[25] = tested on: Aspergillus fumigatus; test: Antifungal activity against Aspergillus fumigatus 231 after 24 hrs by broth microdilution method; format: functional; conditions: Aspergillus fumigatus, 231, 24 h; how it was run: as §2
[26] = tested on: Staphylococcus aureus; test: Antibacterial activity against methicillin-resistant Staphylococcus aureus H 5996/08 after 48 hrs by broth microdilution method; format: functional; conditions: H 5996/08, 48 h; how it was run: as §3
[27] = tested on: Mycobacterium tuberculosis; test: Antimycobacterial activity against Mycobacterium tuberculosis H37Rv 331/88 after 21 days; format: functional; conditions: H37Rv 331/88, 504 h
How it was run: (§5)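 Micromethod in Sula semisynthetic medium, with compounds added as DMSO solutions over a two-fold series from 1000 down to 1. Inoculum for M. avium 330/88 was a 10⁻⁵ dilution. Plates were incubated at 37 °C and MIC was read after 14 and 21 days.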

[28] = tested on: Lichtheimia corymbifera; test: Antifungal activity against Absidia corymbifera 272 after 24 hrs by broth microdilution method; format: functional; conditions: Lichtheimia corymbifera, 272, 24 h; how it was run: as §2
[29] = Selectivity ratio of IC50 for human HepG2 cell sto MIC100 for Mycobacterium kansasii 235/80; format: functional
[30] = tested on: Mycobacterium avium; test: Antimycobacterial activity against isoniazid-, rifampicin-, ofloxacin-, ethambutol-resistant Mycobacterium avium 330/88 after 14 days; format: functional; conditions: 330/88, 336 h; how it was run: as §5
[31] = tested on: Pichia kudriavzevii; test: Antifungal activity against Candida krusei E58 after 24 hrs by broth microdilution method; format: functional; conditions: E58, 24 h; how it was run: as §2
[32] = tested on: Mycobacterium avium; test: Antimycobacterial activity against isoniazid-, rifampicin-, ofloxacin-, ethambutol-resistant Mycobacterium avium 330/88 after 21 days; format: functional; conditions: 330/88, 504 h; how it was run: as §5
[33] = tested on: Enterococcus sp.; test: Antibacterial activity against Enterococcus sp. J 14365/08 after 24 hrs by broth microdilution method; format: functional; conditions: J 14365/08, 24 h; how it was run: as §1

| Structure (SMILES) | MIC [2] [µM] | MIC [3] [µM] | MIC [4] [µM] | MIC [5] [µM] | MIC [6] [µM] | MIC [10] [µM] | Ratio [12] | MIC [13] [µM] | pIC50 [14] | MIC [15] [µM] | MIC [17] [µM] | Ratio [18] | MIC [19] [µM] | MIC [20] [µM] | MIC [22] [µM] | MIC [23] [µM] | MIC [24] [µM] | MIC [26] [µM] | MIC [27] [µM] | Ratio [29] | also measured |
| --- | --- | --- | --- | --- | --- | --- | --- | --- | --- | --- | --- | --- | --- | --- | --- | --- | --- | --- | --- | --- | --- |
| Cc1cc(NS(=O)(=O)c2ccc(/N=C/c3cc(Cl)ccc3O)cc2)no1 | > 125 | 31.2 (≈ 12.2 µg/mL) | 8 (≈ 3.13 µg/mL) | 8 (≈ 3.13 µg/mL) | 4 (≈ 1.57 µg/mL) | 4 (≈ 1.57 µg/mL) | 6.1 | > 125 | 3.71 | 4 (≈ 1.57 µg/mL) | 125 (≈ 49 µg/mL) | 12.1 | > 500 | 15.6 (≈ 6.12 µg/mL) | 16 (≈ 6.27 µg/mL) | 31.2 (≈ 12.2 µg/mL) | > 500 | 31.2 (≈ 12.2 µg/mL) | 250 (≈ 98 µg/mL) | 12.1 | MIC [1]: 125 µM (≈ 49 µg/mL); MIC [7]: > 125 µM; MIC [8]: ≥ 500 µM; MIC [9]: 500 µM (≈ 196 µg/mL); MIC [11]: > 125 µM; MIC [16]: 500 µM (≈ 196 µg/mL); MIC [21]: > 125 µM; MIC [25]: > 125 µM; MIC [28]: > 125 µM; MIC [30]: 62.5 µM (≈ 24.5 µg/mL); MIC [31]: > 125 µM; MIC [32]: 125 µM (≈ 49 µg/mL) |
| Cc1cc(C)nc(NS(=O)(=O)c2ccc(NC(=O)c3cc(Cl)ccc3O)cc2)n1 | 125 (≈ 54.1 µg/mL) | 15.6 (≈ 6.76 µg/mL) | 32 (≈ 13.9 µg/mL) | 62.5 (≈ 27.1 µg/mL) | 62.5 (≈ 27.1 µg/mL) | 16 (≈ 6.93 µg/mL) | 10.8 | 125 (≈ 54.1 µg/mL) | 3.47 | 16 (≈ 6.93 µg/mL) | 125 (≈ 54.1 µg/mL) | 5.4 | 250 (≈ 108 µg/mL) | 15.6 (≈ 6.76 µg/mL) | 62.5 (≈ 27.1 µg/mL) | 15.6 (≈ 6.76 µg/mL) | 31.2 (≈ 13.5 µg/mL) | 31.2 (≈ 13.5 µg/mL) | 125 (≈ 54.1 µg/mL) | 5.4 | MIC [33]: 125 µM (≈ 54.1 µg/mL); MIC [30]: 32 µM (≈ 13.9 µg/mL); MIC [32]: 62.5 µM (≈ 27.1 µg/mL) |
